From ChEMBL document CHEMBL1140377, “2,5-diketopiperazines as potent, selective, and orally bioavailable oxytocin antagonists. 2. Synthesis, chirality, and pharmacokinetics” (J Med Chem, 2005)

Experiments:
Oxytocin receptor = target: T1, Oxytocin receptor (Homo sapiens, UniProt P30559); assay: Displacement of [3H]oxytocin from human Oxytocin receptor
T1 sequence (P30559 whole entry): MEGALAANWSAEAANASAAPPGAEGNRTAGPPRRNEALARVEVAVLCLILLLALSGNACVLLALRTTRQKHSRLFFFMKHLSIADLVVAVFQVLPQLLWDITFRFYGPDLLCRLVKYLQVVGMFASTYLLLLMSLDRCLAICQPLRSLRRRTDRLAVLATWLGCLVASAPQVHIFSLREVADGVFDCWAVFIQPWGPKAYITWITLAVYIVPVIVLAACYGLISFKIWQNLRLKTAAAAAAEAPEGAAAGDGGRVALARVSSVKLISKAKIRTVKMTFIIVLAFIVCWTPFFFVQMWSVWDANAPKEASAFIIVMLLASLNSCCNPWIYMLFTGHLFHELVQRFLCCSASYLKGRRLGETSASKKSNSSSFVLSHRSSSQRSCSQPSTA

[1] = Bioavailability in rat; format: ADME, organism-based; settings: in vivo
[2] = Volume of distribution in rat; format: ADME, organism-based; settings: in vivo, read-out: Vdss
[3] = Half life in rat; format: ADME; settings: in vivo
[4] = Lipophilicity of the compound measured as CHI LogD by HPLC; format: physicochemical
[5] = Per oral administration of 5 mg/Kg of dose required for measuring Area under concentration of curve in rat; format: ADME; settings: in vivo
Outline: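 Rats (n=2) received 5 mg/kg in 5% DMSO/95% PEG400. Plasma exposure is reported as AUC in h ng mL−1.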

Plasma clearance in rat = settings: in vivo
[6] = Per oral administration of 0.6 mg/Kg of dose required for measuring Area under concentration of curve in dog; format: ADME, Canis lupus familiaris; settings: in vivo
Outline: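 Dogs (n=1) received 0.6 mg/kg in either 5% DMSO/95% PEG400 or 5% DMSO/95% labrafil. Exposure is given as plasma AUC in h ng mL−1.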

[7] = Volume of distribution in dog; format: ADME, organism-based, Canis lupus familiaris; settings: in vivo, read-out: Vdss
[8] = Bioavailability in dog; format: ADME, organism-based, Canis lupus familiaris; settings: in vivo
Vasopressin V2 receptor = Vasopressin V2 receptor (Homo sapiens, UniProt P30518); assay: Displacement of [3H]oxytocin from human V2 vasopressin receptor
Sequence of Vasopressin V2 receptor (P30518 whole entry): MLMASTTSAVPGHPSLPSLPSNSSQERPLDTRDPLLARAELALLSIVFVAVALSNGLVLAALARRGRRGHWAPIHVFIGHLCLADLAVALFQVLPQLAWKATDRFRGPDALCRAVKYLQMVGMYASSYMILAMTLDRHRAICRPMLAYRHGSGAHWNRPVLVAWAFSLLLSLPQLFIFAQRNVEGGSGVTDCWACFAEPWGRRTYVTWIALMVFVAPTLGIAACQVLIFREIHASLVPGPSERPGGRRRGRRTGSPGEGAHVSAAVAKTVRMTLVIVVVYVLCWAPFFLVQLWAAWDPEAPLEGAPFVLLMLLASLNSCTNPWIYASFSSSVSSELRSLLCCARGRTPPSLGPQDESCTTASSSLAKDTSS

[9] = Per oral administration of 5 mg/Kg of dose required for measuring Area under concentration of curve in dog; format: ADME, Canis lupus familiaris; settings: in vivo
Plasma clearance in dog = settings: in vivo
Vasopressin V1b receptor = target: T2, Vasopressin V1b receptor (Homo sapiens, UniProt P47901); assay: Displacement of [3H]vasopressin from human V1b vasopressin receptor
T2 sequence (P47901 whole entry): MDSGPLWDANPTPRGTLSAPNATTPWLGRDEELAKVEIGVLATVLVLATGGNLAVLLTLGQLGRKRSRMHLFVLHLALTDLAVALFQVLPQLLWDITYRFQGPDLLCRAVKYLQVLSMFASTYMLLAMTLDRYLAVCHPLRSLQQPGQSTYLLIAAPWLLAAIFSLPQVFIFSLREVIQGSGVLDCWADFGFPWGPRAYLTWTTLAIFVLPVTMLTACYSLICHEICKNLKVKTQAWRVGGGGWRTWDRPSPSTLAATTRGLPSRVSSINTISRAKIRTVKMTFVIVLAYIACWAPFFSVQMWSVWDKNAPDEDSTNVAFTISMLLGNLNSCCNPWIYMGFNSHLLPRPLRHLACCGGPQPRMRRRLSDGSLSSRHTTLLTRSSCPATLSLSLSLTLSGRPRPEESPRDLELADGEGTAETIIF

Vasopressin V1a receptor = Vasopressin V1a receptor (Homo sapiens, UniProt P37288); assay: Displacement of [3H]vasopressin from human V1a vasopressin receptor
Sequence of Vasopressin V1a receptor (P37288 whole entry): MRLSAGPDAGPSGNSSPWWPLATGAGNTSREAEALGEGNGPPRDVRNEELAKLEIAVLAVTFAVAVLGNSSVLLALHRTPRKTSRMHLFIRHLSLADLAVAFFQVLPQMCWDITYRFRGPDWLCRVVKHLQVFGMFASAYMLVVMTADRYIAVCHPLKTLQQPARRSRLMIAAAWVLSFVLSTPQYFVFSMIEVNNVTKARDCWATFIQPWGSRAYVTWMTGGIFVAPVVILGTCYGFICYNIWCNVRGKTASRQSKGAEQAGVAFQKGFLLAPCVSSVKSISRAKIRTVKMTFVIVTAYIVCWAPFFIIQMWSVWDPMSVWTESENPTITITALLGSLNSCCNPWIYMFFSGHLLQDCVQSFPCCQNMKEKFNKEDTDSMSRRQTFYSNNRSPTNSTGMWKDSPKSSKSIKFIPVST

[10] = Per oral administration of 0.6 mg/Kg of dose required for measuring Area under concentration of curve in dog; settings: in vivo

Compound	Ki (Oxytocin receptor)	chromatographic logD [4]	AUC [5]	other results
CC(=O)Nc1cccc([C@H](C(=O)NC(C)(C)C)N2C(=O)[C@@H](C3Cc4ccccc4C3)NC(=O)[C@H]2CC(C)C)c1	6.31 nM	–	–	–
CC(C)C[C@@H]1C(=O)N[C@H](C2Cc3ccccc3C2)C(=O)N1[C@H](C(=O)NC(C)C)c1ccc(C(F)(F)F)cc1	79.4 nM	–	–	–
CC(C)C[C@@H]1C(=O)N[C@H](C2Cc3ccccc3C2)C(=O)N1[C@@H](C(=O)NC(C)(C)C)c1ccccc1	5.01 nM	–	–	–
CC(C)C[C@@H]1CN[C@H](C2Cc3ccccc3C2)C(=O)N1[C@@H](C(=O)NC(C)C)c1ccccc1	316 nM	–	–	–
C=CCN1C(=O)[C@@H](CC(C)C)N([C@@H](C(=O)NC(C)C)c2ccccc2)C(=O)[C@H]1C1Cc2ccccc2C1	63.1 nM	–	–	–
CC(C)C[C@@H]1C(=O)N[C@H](C2Cc3ccccc3C2)C(=O)N1[C@@H](C(=O)NC(C)C)c1ccc(S(C)(=O)=O)cc1	10 nM	2.4	60 ng·h/mL	bioavailability [1]: 3%; Vd [2]: 0.7 L/kg; half-life [3]: 90 min; CL (Plasma clearance in rat): 21 mL/min/kg
Cc1ccc([C@@H](C(=O)NC(C)C)N2C(=O)[C@@H](C3Cc4ccccc4C3)NC(=O)[C@H]2CC(C)C)cc1	50.1 nM	–	–	–
CC(C)C[C@@H]1C(=O)N[C@H](C2Cc3ccccc3C2)C(=O)N1[C@@H](C(=O)NC(C)C)c1ccc(F)cc1F	–	–	–	AUC [6]: 291 ng·h/mL; Vd [7]: 1.2 L/kg; F [8]: 33%; Ki (Vasopressin V2 receptor): 631 nM; AUC [9]: 121 ng·h/mL; CL (Plasma clearance in dog): 11 mL/min/kg; Ki (Vasopressin V1b receptor): > 6310 nM; Ki (Vasopressin V1a receptor): > 6310 nM
CC(C)C[C@@H]1C(=O)N[C@H](C2Cc3ccccc3C2)C(=O)N1[C@@H](C(=O)NC(C)C)c1ccc(N(C)C)cc1	3.16 nM	3.4	287 ng·h/mL	Vd [7]: 1.7 L/kg; bioavailability [8]: 50%; bioavailability [1]: 5%; Vd [2]: 2.3 L/kg; half-life [3]: 72 min; Ki (Vasopressin V2 receptor): > 79400 nM; CL (Plasma clearance in dog): 15 mL/min/kg; CL (Plasma clearance in rat): 48 mL/min/kg; Ki (Vasopressin V1b receptor): > 50100 nM; Ki (Vasopressin V1a receptor): > 39800 nM; AUC [10]: 335 ng·h/mL
CC(C)C[C@@H]1C(=O)N[C@H](C2Cc3ccccc3C2)C(=O)N1[C@H](C(=O)NC(C)C)c1ccc(C(N)=O)cc1	158 nM	–	–	–
CC(C)C[C@@H]1C(=O)N[C@H](C2Cc3ccccc3C2)C(=O)N1[C@@H](C(=O)NC(C)(C)C)c1ccc(OC(F)(F)F)cc1	5.01 nM	4.1	85 ng·h/mL	–
CC(C)C[C@@H]1C(=O)N[C@H](C2Cc3ccccc3C2)C(=O)N1[C@@H](C(=O)NC(C)C)c1ccc(C(N)=O)cc1	31.6 nM	1.8	44 ng·h/mL	–
CC(C)C[C@@H]1C(=O)N[C@H](C2Cc3ccccc3C2)C(=O)N1[C@@H](C(=O)NC(C)C)c1ccc(F)cc1	3.98 nM	3.2	421 ng·h/mL	Vd [7]: 0.8 L/kg; bioavailability [8]: 13%; bioavailability [1]: 13%; Vd [2]: 0.8 L/kg; half-life [3]: 54 min; Ki (Vasopressin V2 receptor): > 1260 nM; CL (Plasma clearance in dog): 5 mL/min/kg; CL (Plasma clearance in rat): 23 mL/min/kg; Ki (Vasopressin V1b receptor): > 6310 nM; Ki (Vasopressin V1a receptor): > 6310 nM; AUC [10]: 259 ng·h/mL
COc1ccc([C@@H](C(=O)NC(C)(C)C)N2C(=O)[C@@H](C3Cc4ccccc4C3)NC(=O)[C@H]2CC(C)C)cc1	39.8 nM	–	–	–
CC(C)C[C@@H]1C(=O)N[C@H](C2Cc3ccccc3C2)C(=O)N1[C@H](C(=O)NC(C)C)c1ccc(S(C)(=O)=O)cc1	100 nM	–	–	–
CC(C)C[C@@H]1C(=O)N[C@H](C2Cc3ccccc3C2)C(=O)N1[C@H](C(=O)NC(C)(C)C)c1ccccc1	79.4 nM	–	–	–
CC(C)C[C@@H]1C(=O)N[C@H](C2Cc3ccccc3C2)C(=O)N1[C@@H](C(=O)NC(C)C)c1ccc(C(F)(F)F)cc1	5.01 nM	3.7	280 ng·h/mL	–

Compound	Ki (Oxytocin receptor)	chromatographic logD [4]	AUC [5]	other results
CC(C)C[C@@H]1C(=O)N[C@H](C2Cc3ccccc3C2)C(=O)N1[C@H](C(=O)NC(C)(C)C)c1ccc(Cl)cc1	158 nM	–	–	–
CC(C)C[C@@H]1C(=O)N[C@H](C2Cc3ccccc3C2)C(=O)N1[C@H](C(=O)NC(C)C)c1ccccc1	50.1 nM	–	–	–
CC(=O)Nc1ccc([C@H](C(=O)NC(C)C)N2C(=O)[C@@H](C3Cc4ccccc4C3)NC(=O)[C@H]2CC(C)C)cc1	1.58 nM	–	–	–
CC(C)C[C@@H]1C(=O)N[C@H](C2Cc3ccccc3C2)C(=O)N1[C@H](C(=O)NC(C)C)c1ccc(N(C)C)cc1	25.1 nM	–	–	–
CC(C)C[C@@H]1C(=O)N[C@H](C2Cc3ccccc3C2)C(=O)N1[C@@H](C(=O)NC(C)(C)C)c1cccc(N2CCN(C)CC2)c1	158 nM	–	–	–
COc1ccc([C@H](C(=O)NC(C)(C)C)N2C(=O)[C@@H](C3Cc4ccccc4C3)NC(=O)[C@H]2CC(C)C)cc1	2.51 nM	3.4	101 ng·h/mL	–
CC(C)C[C@@H]1C(=O)N[C@H](C2Cc3ccccc3C2)C(=O)N1[C@H](C(=O)NC(C)(C)C)c1ccc(OC(F)(F)F)cc1	158 nM	–	–	–
CC(=O)Nc1ccc([C@H](C(=O)NC(C)(C)C)N2C(=O)[C@@H](C3Cc4ccccc4C3)NC(=O)[C@H]2CC(C)C)cc1	2 nM	2.4	59 ng·h/mL	–
c1ccc2c(c1)CNCO2	2 nM	–	–	–
CC(=O)Nc1ccc([C@@H](C(=O)NC(C)C)N2C(=O)[C@@H](C3Cc4ccccc4C3)NC(=O)[C@H]2CC(C)C)cc1	126 nM	–	–	–
CC(C)C[C@@H]1C(=O)N[C@H](C2Cc3ccccc3C2)C(=O)N1[C@@H](C(=O)N(C)C(C)C)c1ccccc1	3.98 nM	–	–	–
CC(C)C[C@@H]1C(=O)N[C@H](C2Cc3ccccc3C2)C(=O)N1[C@@H](C(=O)NC(C)(C)C)c1ccc(Cl)cc1	2.51 nM	4	95 ng·h/mL	bioavailability [1]: 2%; Vd [2]: 0.4 L/kg; half-life [3]: 42 min; CL (Plasma clearance in rat): 43 mL/min/kg
CC(C)C[C@@H]1C(=O)N[C@H](C2Cc3ccccc3C2)C(=O)N1[C@@H](C(=O)NC(C)(C)C)c1ccc(N2CCN(C)CC2)cc1	25.1 nM	–	–	–
CC(C)C[C@@H]1C(=O)N[C@H](C2Cc3ccccc3C2)C(=O)N1[C@@H](C(=O)NC(C)C)c1ccccc1	3.98 nM	3.2	114 ng·h/mL	bioavailability [1]: 5%; Vd [2]: 0.8 L/kg; half-life [3]: 60 min; CL (Plasma clearance in rat): 29 mL/min/kg
CC(C)C[C@@H]1C(=O)N[C@H](C2Cc3ccccc3C2)C(=O)N1[C@H](C(=O)NC(C)C)c1ccc(F)cc1	100 nM	–	–	–
Cc1ccc([C@H](C(=O)NC(C)C)N2C(=O)[C@@H](C3Cc4ccccc4C3)NC(=O)[C@H]2CC(C)C)cc1	3.98 nM	3.5	–	Vd [2]: 0.6 L/kg; half-life [3]: 36 min; CL (Plasma clearance in rat): 37 mL/min/kg
